Reference: ChEMBL document CHEMBL3804766, “Discovery of Dual Inhibitors for Wild Type and D816V Mutant of c-KIT Kinase through Virtual and Biochemical Screening of Natural Products” (J Nat Prod, 2016)
pIC50: −log10 of the molar value.

Key:
[1] = biological target: T1, Mast/stem cell growth factor receptor Kit (Homo sapiens, UniProt P10721); test: Inhibition of wild type c-KIT (unknown origin) expressed in T7-phage infected Escherichia coli BL21 assessed as remaining activity at 100 uM incubated for 1 hr with shaking by qPCR method relative to control
T1 sequence (P10721 whole entry): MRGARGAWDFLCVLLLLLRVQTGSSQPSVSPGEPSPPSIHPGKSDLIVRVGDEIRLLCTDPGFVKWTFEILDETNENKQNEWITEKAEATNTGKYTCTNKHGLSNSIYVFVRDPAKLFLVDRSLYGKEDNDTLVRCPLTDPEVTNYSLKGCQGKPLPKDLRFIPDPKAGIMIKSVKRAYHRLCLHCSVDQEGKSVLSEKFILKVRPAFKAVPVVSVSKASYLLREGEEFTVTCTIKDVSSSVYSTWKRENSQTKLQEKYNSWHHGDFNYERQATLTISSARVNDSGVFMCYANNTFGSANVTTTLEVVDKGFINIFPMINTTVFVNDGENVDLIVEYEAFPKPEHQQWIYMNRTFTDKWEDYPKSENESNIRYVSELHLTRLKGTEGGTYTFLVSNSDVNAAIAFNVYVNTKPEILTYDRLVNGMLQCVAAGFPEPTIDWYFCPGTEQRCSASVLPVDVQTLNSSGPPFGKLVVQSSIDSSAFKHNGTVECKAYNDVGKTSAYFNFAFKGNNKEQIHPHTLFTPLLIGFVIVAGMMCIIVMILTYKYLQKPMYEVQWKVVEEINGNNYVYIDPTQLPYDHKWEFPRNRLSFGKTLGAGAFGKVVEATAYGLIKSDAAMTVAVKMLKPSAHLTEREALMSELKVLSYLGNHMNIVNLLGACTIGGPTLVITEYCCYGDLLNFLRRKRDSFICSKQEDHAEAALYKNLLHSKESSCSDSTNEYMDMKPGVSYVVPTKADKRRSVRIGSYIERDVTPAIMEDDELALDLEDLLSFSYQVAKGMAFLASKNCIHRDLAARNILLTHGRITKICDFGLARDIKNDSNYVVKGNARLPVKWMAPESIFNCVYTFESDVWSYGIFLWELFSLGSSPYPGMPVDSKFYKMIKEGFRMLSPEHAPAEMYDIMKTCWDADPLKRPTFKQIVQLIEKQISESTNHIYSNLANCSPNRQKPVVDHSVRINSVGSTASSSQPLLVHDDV
Summary of the method: (§1)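 Competition binding assay run at a single 100 μM concentration, added from 40× DMSO stocks. Tagged kinase was combined with immobilized biotinylated ligand on streptavidin magnetic beads in SeaBlock/0.17× PBS/0.05% Tween 20/6 mM DTT for 1 h at RT with shaking. Beads were washed, then eluted with 0.5 μM free ligand for 30 min. Eluted kinase was quantified by qPCR as percent of control.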

[2] = test system: Mast/stem cell growth factor receptor Kit (Homo sapiens), P10721 [D816V]; test: Inhibition of c-KIT D816V mutant (unknown origin) expressed in HEK293 cells assessed as remaining activity at 100 uM incubated for 1 hr with shaking by qPCR method relative to control; format: cell-based; summary of the method: as §1
Sequence of Mast/stem cell growth factor receptor Kit (Homo sapiens), P10721 [D816V] (P10721 whole entry D816V, the tested form may be a part): as the sequence (P10721 whole entry) above, with D816V counted along it

[3] = biological target: T1, Mast/stem cell growth factor receptor Kit; test: Inhibition of wild type His-tagged c-KIT (544 to 976 amino acids) (unknown origin) expressed in insect cells using poly[Glu:Tyr] (4:1) as substrate preincubated for 20 mins followed by [33P-gamma]ATP addition and subsequent inhibition for 2 hrs by radiometric assay
Summary of the method: (§2)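 Compounds were serially diluted in DMSO and preincubated with enzyme for 20 min at RT. Final ATP was 1 μM. Reaction ran 2 h at RT, read by filter binding. Percent activity was taken relative to DMSO, and IC50 came from curve fitting.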

[4] = biological target: Mast/stem cell growth factor receptor Kit (Homo sapiens, UniProt P10721, D816V); test: Inhibition of N-terminal GST-His-tagged c-KIT (544 to 976 amino acids) D816V mutant (unknown origin) expressed in Sf9 insect cells using poly[Glu:Tyr] (4:1) as substrate preincubated for 20 mins followed by [33P-gamma]ATP addition and subsequent inhibition for 2 hrs by radiometric assay; summary of the method: as §2
Sequence of Mast/stem cell growth factor receptor Kit (Homo sapiens, UniProt P10721, D816V) (P10721 26-976 D816V limits assumed): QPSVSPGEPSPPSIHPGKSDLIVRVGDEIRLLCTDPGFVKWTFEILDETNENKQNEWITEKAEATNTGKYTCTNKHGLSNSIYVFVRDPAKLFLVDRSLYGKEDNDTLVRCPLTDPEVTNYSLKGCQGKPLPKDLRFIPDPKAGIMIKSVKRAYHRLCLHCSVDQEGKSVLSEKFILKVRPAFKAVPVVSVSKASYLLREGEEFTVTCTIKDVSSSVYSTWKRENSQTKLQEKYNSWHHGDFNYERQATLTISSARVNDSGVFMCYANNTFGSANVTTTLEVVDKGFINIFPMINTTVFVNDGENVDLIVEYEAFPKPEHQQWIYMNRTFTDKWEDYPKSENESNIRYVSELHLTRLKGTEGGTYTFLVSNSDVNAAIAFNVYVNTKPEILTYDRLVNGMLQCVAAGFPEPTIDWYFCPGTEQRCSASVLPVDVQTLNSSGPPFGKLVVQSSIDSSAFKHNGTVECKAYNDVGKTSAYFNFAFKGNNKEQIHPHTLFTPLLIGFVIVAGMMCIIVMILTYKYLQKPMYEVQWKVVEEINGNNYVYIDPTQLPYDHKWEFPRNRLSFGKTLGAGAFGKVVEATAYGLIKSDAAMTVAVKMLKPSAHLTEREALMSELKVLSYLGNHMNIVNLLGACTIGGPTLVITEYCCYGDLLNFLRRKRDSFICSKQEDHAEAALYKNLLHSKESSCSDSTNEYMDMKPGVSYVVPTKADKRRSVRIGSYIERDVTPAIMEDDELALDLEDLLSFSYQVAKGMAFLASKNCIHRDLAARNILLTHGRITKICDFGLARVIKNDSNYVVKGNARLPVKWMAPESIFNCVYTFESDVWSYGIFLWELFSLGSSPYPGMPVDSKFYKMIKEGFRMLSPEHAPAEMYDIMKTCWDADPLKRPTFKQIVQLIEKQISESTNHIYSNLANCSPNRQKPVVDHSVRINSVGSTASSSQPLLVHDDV

Homo sapiens = organism: Homo sapiens; test: Selectivity ratio of IC50 for wild type His-tagged c-KIT (544 to 976 amino acids) (unknown origin) to IC50 for N-terminal GST-His-tagged c-KIT (544 to 976 amino acids) D816V mutant (unknown origin)

| Kinase binding remaining, % of control [1] [%] | Activity [2] [%] | pIC50 [3] | pIC50 [4] | Ratio IC50 (Homo sapiens) | SMILES |
| --- | --- | --- | --- | --- | --- |
| 1 | 0 | 5.11 | 6.30 | – | COc1c(O)c(O)c2oc(-c3ccccc3)cc(=O)c2c1OC |
| 12 | 15 | – | – | – | O=C1c2c(O)cc(O)cc2O[C@H](c2ccc(O)c(O)c2)[C@H]1O |
| 0 | 3 | 5.82 | 6.22 | – | COc1ccc(-c2cc(=O)c3c(O)c(OC)c(O)cc3o2)cc1 [PECTOLINARIGENIN] |
| 0 | 15 | 4.81 | 5.85 | > 10 | COc1ccc(/C=C2\Oc3cc(O)ccc3C2=O)cc1 |
